# Assay outcomes: PubChem, The Scripps Research Institute Molecular Screening Center
# TAAR1 agonist = human TAAR1 agonism; Q96RJ0; CHO RD-HGA16 TAAR1, Fluo-8 calcium fluorescence; vehicle wells 0%, saturating PEA agonist 100%; activation, % at 3 µM; actives 0.99% (n = 360,000);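 active = activation above the mean activation of all test compounds in the run plus 3 SD, cut at about 38% in these data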
#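 Test system: RD-HGA16 (CHO) cells co-expressing Gα16 and hTAAR1 / Benchmarks: DMSO vehicle as 0%, PEA at EC100 as 100% / Repeats: no replicates (n 1) / Measure: % activation from peak over basal fluorescence ratio, DMSO-to-PEA scaled / Timing: 17-24 h plating, Fluo-8 75 min 37 °C, 30 min RT / Technique: kinetic Fluo-8 calcium fluorescence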
# OX1R antag-1 = OX1R (human) antagonism | OX1R-expressing cells, FRET antagonist read-out | inhibition, % at 6.6 µM | actives 1.8% (n = 330,000) | AID 485270; in the data active = inhibition mostly above about 38%, no sharp cut-off; inactive = mostly below about 40%
# Target sequence (O43613 whole entry, looked up): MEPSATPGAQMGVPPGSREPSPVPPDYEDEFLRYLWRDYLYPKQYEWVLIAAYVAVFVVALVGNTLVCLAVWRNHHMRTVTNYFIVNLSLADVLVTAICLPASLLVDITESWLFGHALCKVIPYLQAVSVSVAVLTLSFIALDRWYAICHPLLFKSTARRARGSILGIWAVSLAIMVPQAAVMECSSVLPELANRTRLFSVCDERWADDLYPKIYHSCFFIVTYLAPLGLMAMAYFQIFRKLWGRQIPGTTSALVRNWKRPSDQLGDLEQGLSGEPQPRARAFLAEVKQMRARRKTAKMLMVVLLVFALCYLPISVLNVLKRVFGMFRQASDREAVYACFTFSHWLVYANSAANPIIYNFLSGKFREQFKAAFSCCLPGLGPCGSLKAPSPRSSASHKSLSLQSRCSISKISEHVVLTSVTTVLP
# GalR3 antagonist = antagonists of human GalR3; O60755; HEK293 GalR3-CNG cAMP membrane potential fluorescence; galR3 body fused to GalR1 C-terminus; inhibition, % at 3 µM; actives 0.44% (n = 360,000);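 active = inhibition above the screen-wide average plus 3 SD, cut at about 13% in these data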;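 note: forskolin and galanin both at EC90 stimulate the cells; cAMP rise reported by CNG channel membrane potential dye signal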
# CHO parental Ca = counter-screen: ATP calcium response change in parental CHO cells | parental CHO-K1, ATP-induced calcium, Fluo-8 fluorescence | actives 0.63% (n = 330,000) | inhibition, % at 5.6 µM;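 active = inhibition above that plate's mean sample inhibition plus 3 SD, cut at about 26% in these data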
#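 Assay system: untransfected parental CHO cell line. Also added: ATP agonist challenge. Dosing: one dose, 5.6 µM nominal. Measured by: Fluo-8 fluorescence. Read-out: % inhibition. Benchmarks: ATP wells versus no-ATP DMSO wells. Repeats: no replicates.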
# TAAR1 antag = antagonists of human TAAR1 | actives 1.5% (n = 360,000) | CHO RD-HGA16 TAAR1, Fluo-8 calcium fluorescence, antagonist | Q96RJ0 | inhibition, % at 3 µM;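 active = inhibition above a per-plate cutoff, the mean inhibition of test compounds on that plate plus 3 SD, cut at about 49% in these data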
#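 Test system – hTAAR1-expressing CHO RD-HGA16 cells, Gα16-coupled · Reagent – β-PEA at EC80 concentration, post-compound challenge · Compound dosing – 3 µM, single point · Timing – 140 s kinetic read after compound, 140 s after agonist · Detection – Fluo-8 intracellular calcium dye fluorescence, real-time kinetic reads · Control set – DMSO and EC80 PEA controls · Repeats – n of 1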
# OX1R antag-2 = blocks the human orexin 1 receptor. CHO/OX1R cells, Fluo-8 calcium fluorescence, orexin A. actives 0.43% (n = 330,000). AID 434989. inhibition, % at 5 µM. O43613;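 active = inhibition above its plate's threshold, mean inhibition of all tested compounds on the plate plus 3 SD, cut at about 37% in these data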
# OX1R Ca confirm = confirmation of human orexin 1 receptor antagonists | inhibition, % at 5 µM | actives 38% (n = 1,100) | CHO/OX1R cells, orexin A calcium Fluo-8 fluorescence | shares compounds with OX1R antag-2; in the data active = inhibition above about 29%
# CHO Ca triplic = counter-screen: parental CHO calcium response change, triplicate; shares compounds with OX1R antag-2; parental CHO-K1, ATP-induced calcium, Fluo-8 fluorescence; inhibition, % at 5.6 µM; actives 9.3% (n = 1,100);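 active = inhibition above a per-plate limit, the mean inhibition of that plate's test compounds plus 3 SD, cut at about 25% in these data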
# Hits are given with their value; – = inactive; · = no result shown. In the library only some 4.2% were active in any assay of this set; here they are far more common.
SMILES,TAAR1 agonist,OX1R antag-1,GalR3 antagonist,CHO parental Ca,TAAR1 antag,OX1R antag-2,OX1R Ca confirm,CHO Ca triplic
COc1ccc([N+](=O)[O-])cc1/C=N/NC(=O)Cc1ccccc1,–,–,–,–,–,–,·,·
CCOc1ccc(C(C(=O)NC2CCCCC2)N(C(=O)c2ccco2)c2ccc(-n3cnnn3)c(C)c2)cc1 (configuration not stated),–,–,–,–,–,–,·,·
CC(C)c1ccc(C(=O)NN2C(=O)C3CCCCC3C2=O)cc1 (configuration not stated),–,–,–,–,–,–,·,·
O=C1C(Nc2ccccc2)=C(N2CCCCC2)C(=O)c2ccccc21,–,–,–,–,–,–,·,·
CCCCN(CCCC)c1nn[nH]n1,–,·,–,·,–,·,·,·
COc1ccc(NC(=O)c2nnn(Cc3cccc(F)c3)c2N)c(OC)c1,–,–,–,–,–,–,·,·
CN(C)CCCNc1cc(C(C)(C)C)nc2c(-c3ccc(Cl)cc3)cnn12,–,–,–,–,–,–,–,–
Cc1nn(C)c(C(=O)Nc2ccc(Cl)c([N+](=O)[O-])c2)c1Cl,–,–,–,–,–,–,–,–
Nc1nnc(SCc2nc3scc(-c4ccccc4)c3c(=O)[nH]2)s1,–,–,–,–,–,–,–,–
CNc1ccc(Oc2c(F)c(F)nc(F)c2F)cc1,–,–,–,–,–,–,–,–
CCCCCCNC(=O)CC(c1ccccc1)c1cc(Br)ccc1O (configuration not stated),–,–,–,–,–,–,–,–
N=C1/C(=C\c2coc3ccc(O)cc3c2=O)C(=O)N=C2SC=CN12,48,–,–,–,–,–,–,30
COc1ccc(C(=O)NNC(=O)C(=O)Nc2cccc3ccccc23)cc1,–,–,–,–,–,–,–,–
Cc1ccc(C(C#N)c2ccc(C(=O)c3ccc(F)cc3)cc2)cc1 (configuration not stated),–,–,–,–,–,–,–,–
Cc1cc(C)n(Cc2ccc(Cl)c(Cl)c2)c(=O)c1S(=O)(=O)c1ccccc1,–,·,–,·,–,·,·,·
COc1ccc(CNC(=O)COC(=O)[C@H](Cc2c[nH]c3ccccc23)NC(=O)c2cccs2)cc1,–,–,–,–,–,48.8,59.6,–
COc1ccccc1N(C)S(=O)(=O)c1ccc(C(=O)Nc2ccncc2)cc1,–,–,–,–,–,–,·,·
Cc1cccc(N2CCN(C(=O)C3CCN(c4ncnc5c4nc4n5CCCCC4)CC3)CC2C)c1 (configuration not stated),–,–,–,–,49.2,–,–,–
C=CCOc1cccc(C(=O)/C=C2/C(=O)Nc3ccccc32)c1,–,–,–,–,–,–,–,–
Oc1ccc(N=Nc2ccccc2C(F)(F)F)c2cccnc12,–,–,–,–,–,–,·,·
O=C(c1ccccc1)c1c2c(cc3sc4ccccc4[n+]13)-c1cccc3cccc-2c13,–,–,–,–,–,–,36,37
CC(=O)Nc1ccc(/C(C)=N/Nc2nc(Nc3cccc4ccccc34)nc(N3CCOCC3)n2)cc1,50,–,–,–,52,40,–,–
O=C(OCc1ccc(COC(=O)c2cccnc2Cl)cc1)c1cccnc1Cl,–,–,–,–,–,58.3,30.5,35.6
CNC(=S)N(C1=NCC(c2ccc([N+](=O)[O-])cc2)S1)c1ccccc1 (configuration not stated),–,–,–,–,–,–,–,–
CCOC(=O)CSc1nnc(CCCCCN2C(=O)c3cccc4cccc(c34)C2=O)o1,–,–,–,–,–,–,·,·
COC(=O)Cn1c(=NC(=O)c2ccc([N+](=O)[O-])s2)sc2cc(Br)ccc21,·,–,·,–,·,–,·,·
CC(Oc1ccc2c3c(c(=O)oc2c1)CCCC3)C(=O)NCc1ccccn1 (configuration not stated),–,–,–,–,–,53.7,–,–
